TRPC6 activator – activators of mouse TRPC6 channel. Q61143. HEK293-TRPC6 membrane potential dye fluorescence; stronger effect = higher value. B-score at 10 µM. AID 2550. 310,000 compounds, 0.13% hits;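 active = B-score of the integrated fluorescence ratio above library mean plus 3 SD, and starting fluorescence ratio within library mean plus 5 SD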;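 also: higher score means more depolarization so channel activation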
TRPC4 PAM – TRPC4 (mouse) allosteric potentiation | Q9QUQ5 | HEK293 TRPC4beta/mu-opioid, DAMGO EC20, Fluo-4 Ca2+ flux; stronger effect = higher value | B-score at 10 µM | 310,000 compounds, 0.42% hits | AID 2227;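 active = B-score of calcium response area above 5 SD of library B-scores, with initial fluorescence ratio within 5 SD of library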;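 also: B-score of integrated fluorescence ratio over time as area under calcium response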
Target sequence (Q9QUQ5 whole entry, looked up): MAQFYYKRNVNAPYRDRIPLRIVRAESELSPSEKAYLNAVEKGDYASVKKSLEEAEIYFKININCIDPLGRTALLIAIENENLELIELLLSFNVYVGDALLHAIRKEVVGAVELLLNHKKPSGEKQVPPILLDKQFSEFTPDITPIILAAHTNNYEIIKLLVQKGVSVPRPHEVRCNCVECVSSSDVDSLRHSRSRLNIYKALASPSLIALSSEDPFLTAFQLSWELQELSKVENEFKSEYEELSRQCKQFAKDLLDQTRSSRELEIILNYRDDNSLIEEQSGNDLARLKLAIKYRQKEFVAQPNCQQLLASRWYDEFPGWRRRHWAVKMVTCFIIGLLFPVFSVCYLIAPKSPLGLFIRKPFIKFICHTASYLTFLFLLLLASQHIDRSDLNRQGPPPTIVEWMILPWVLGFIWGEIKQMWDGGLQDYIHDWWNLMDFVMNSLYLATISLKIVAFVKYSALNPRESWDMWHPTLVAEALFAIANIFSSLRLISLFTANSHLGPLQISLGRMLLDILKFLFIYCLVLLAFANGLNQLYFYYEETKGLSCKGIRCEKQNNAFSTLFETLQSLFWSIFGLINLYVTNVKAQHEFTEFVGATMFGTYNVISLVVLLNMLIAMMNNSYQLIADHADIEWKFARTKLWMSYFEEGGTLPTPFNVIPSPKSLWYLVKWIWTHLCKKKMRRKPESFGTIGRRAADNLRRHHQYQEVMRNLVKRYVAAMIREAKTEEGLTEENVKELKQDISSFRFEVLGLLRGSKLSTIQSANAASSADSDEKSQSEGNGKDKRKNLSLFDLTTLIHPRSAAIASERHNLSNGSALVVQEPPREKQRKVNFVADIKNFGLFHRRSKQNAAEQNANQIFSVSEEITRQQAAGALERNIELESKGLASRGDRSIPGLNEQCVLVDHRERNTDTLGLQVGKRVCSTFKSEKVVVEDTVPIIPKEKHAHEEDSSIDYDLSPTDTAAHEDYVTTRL
TRPC6 inhibitor – mouse TRPC6 channel inhibition | AID 2553 | HEK293-TRPC6, membrane potential dye, ACh-evoked depolarization; stronger effect = lower value | Q61143 | B-score at 10 µM | 310,000 compounds, 1.1% hits;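 active = B-score under library mean minus 3 SD, initial fluorescence not abnormally high, positive integrated signal ratio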;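 also: B-score derived from integrated fluorescence ratio over the kinetic read; more negative B-score means stronger inhibition of depolarization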
TRPC4 block – blocks the mouse TRPC4 cation channel; Q9QUQ5; HEK293 TRPC4beta/mu-opioid, DAMGO-evoked Fluo4 calcium flux; stronger effect = lower value; B-score at 10 µM; 300,000 compounds, 0.39% hits; AID 2247;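 active = B-score over 3 SD under the library average, no early fluorescence shift, positive overall ratio signal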
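Assay system: Stable TRPC4beta/mu-opioid receptor HEK293 cells | Reagent: DAMGO in two steps, submaximal then maximal | Compound dosing: Single concentration per test compound | Signal: Fluo4 Ca2+ flux fluorescence | Evaluation: Per-well B score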
TRPC4 agonist – opens the mouse TRPC4 cation channel | Q9QUQ5 | HEK293 TRPC4beta/mu-opioid, Fluo4 calcium fluorescence; stronger effect = higher value | B-score at 10 µM | 310,000 compounds, 0.49% hits | AID 2237;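 active = B-score above 5 SD of library B-scores, and initial fluorescence ratio not above library mean plus 5 SD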;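 also: positive B-score marks a calcium rise read as TRPC4 activation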
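Incubation: 45 min room-temperature Fluo4 loading, 110 s read / System: HEK293 cells stably co-expressing mouse TRPC4beta and mu-opioid receptor / Signal: Fluo4 fluorescence, kinetic / Control set: buffer (low) and maximal DAMGO (high) / Measure: integrated baseline-normalised fluorescence ratio, converted to per-well B score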
TRPC4 spec 2 – second selectivity test of TRPC6 inhibitors: effect on mouse TRPC4. 920 compounds, 42% hits. inhibition, % at 10 µM. shares compounds with TRPC6 inhibitor. HEK293 TRPC4/MOR, membrane potential dye fluorescence; channel activated by saturating DAMGO dose;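 active = compounds whose fluorescence signal differed from control wells by over 3 SD, either direction, in both duplicate plates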
TRPC4 spec – selectivity of TRPC6 inhibitors: effect on mouse TRPC4; 920 compounds, 61% hits; HEK293 TRPC4/mu-opioid, membrane potential fluorescence; AID 2777; shares compounds with TRPC6 inhibitor; activity change, negative = inhibition, % at 10 µM;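 active = rise or fall in signal beyond 3 SD of buffer-only wells in both replicate plates, either sign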;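 also: integrated kinetic ratio of fluorescence range over baseline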
HEK293 MPD ctr 2-1 – parental HEK293 nonspecific activity of TRPC6 inhibitors, second screen. parental HEK293 membrane potential dye fluorescence; maximal acetylcholine challenge after compound addition. 920 compounds, 31% hits. signal change vs control, % at 10 µM. shares compounds with TRPC6 inhibitor;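 active = membrane potential signal moving either way by over 3 SD of the maximum-effect control, in both duplicate plates, meaning non-specific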
HEK293 MPD ctr-1 – counter-screen for TRPC6 inhibitors: effect in parental HEK293 cells. 920 compounds, 60% hits. shares compounds with TRPC6 inhibitor. parental HEK293 membrane potential dye fluorescence. AID 2780. membrane potential signal change, % at 10 µM;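 active = membrane potential signal shifting up or down by more than 3 SD of buffer-only wells, on both duplicate plates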
HEK293 MPD ctr-2 – counter-screen for TRPC6 modulators: effect in parental HEK293 cells; membrane potential signal change, % at 10 µM; membrane potential dye fluorescence; shares compounds with TRPC6 inhibitor; 2,400 compounds, 51% hits; AID 488924;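 active = membrane potential signal moves up or down beyond 5 SD from buffer-only wells, on both duplicate plates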
HEK293 MPD ctr 2-2 – second counter-screen for TRPC6 modulators: effect in parental HEK293 cells; AID 488926; inhibition, % at 10 µM; 2,400 compounds, 14% hits; membrane potential dye fluorescence; after compound, maximal acetylcholine stimulation; shares compounds with TRPC6 inhibitor;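 active = membrane potential signal drops by more than 5 SD from the mean control signal, in both duplicate plates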;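 also: plate controls were acetylcholine ECmax control wells for no effect and buffer only wells for full effect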
TRPC4 ctr mod – tests whether TRPC6 modulators also affect mouse TRPC4; shares compounds with TRPC6 inhibitor; AID 488927; 2,400 compounds, 69% hits; HEK293 TRPC4/mu-opioid, membrane potential fluorescence; percent change from control (negative = decrease, positive = increase), % at 10 µM;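 active = membrane potential signal moved up or down beyond 5 SD of buffer control wells, in both duplicate plates, actives on both sides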;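 also: plate controls were assay buffer wells for no effect and DAMGO maximal-effect wells for full effect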
TRPC4 ctr inh 2 – second check of whether TRPC6 modulators also affect mouse TRPC4; shares compounds with TRPC6 inhibitor; HEK293 TRPC4/mu-opioid, membrane potential dye fluorescence; stimulated with maximal-effect DAMGO; inhibition, % at 10 µM; 2,400 compounds, 55% hits;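 active = drop in membrane potential signal beyond 5 SD of the control wells in both duplicate plates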;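 also: TRPC4 counter screen for TRPC6 hits run under conditions tuned for TRPC6 not TRPC4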
TRPC6 block conf – mouse TRPC6 inhibitor confirmation | 3,300 compounds, 43% hits | shares compounds with TRPC6 inhibitor | inhibition, % at 10 µM | HEK293-TRPC6, membrane potential dye, ACh-evoked depolarization | AID 488960;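 active = fluorescence ratio falls more than 5 SD below the full-stimulation control mean, in both duplicate runs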;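 also: integrated fluorescence ratio of peak minus minimum over baseline after agonist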
TRPC6 act conf – mouse TRPC6 activator confirmation | shares compounds with TRPC6 inhibitor | HEK293-TRPC6 membrane potential dye fluorescence, FDSS | activation, % at 10 µM | 2,800 compounds, 11% hits;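 active = ratio signal rise beyond 5 SD above unstimulated control wells' mean, seen in both duplicate runs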;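 also: plate controls were buffer EC0 wells for no effect and acetylcholine ECmax response for full effect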
Starred values were filed as active, the others as inactive; i = inactive; / = no result shown. A selection: hits, their analogues and other compounds. The true share with any hit is near 2.3%.

SMILES	TRPC6 activator	TRPC4 PAM	TRPC6 inhibitor	TRPC4 block	TRPC4 agonist	HEK293 MPD ctr-2	HEK293 MPD ctr 2-2	TRPC4 ctr mod	TRPC4 ctr inh 2	TRPC6 block conf	TRPC6 act conf	others
Cc1c(C)n(CCCN(C)C)c2ncnc(Nc3ccc(F)cc3)c12	i	i	-6.32*	i	i	-144.0%*	i	-30.0%*	37.5%*	40.0%*	i
Cc1cc(Oc2ccc(-c3ccccc3)cc2)nc(N2CCOCC2)n1	i	i	i	i	i	/	/	/	/	/	/
COC(=O)C1=CN(c2ccc(F)cc2)C=C(C(=O)OC)C1c1ccc(O)cc1	i	i	i	i	i	/	/	/	/	/	/
CCN(Cc1ccccc1)C(=O)c1oc2ccc(S(=O)(=O)N3CCOCC3)cc2c1C	i	i	i	i	i	/	/	/	/	/	/
O=S(=O)(c1ccc(Cl)cc1)N1CCN(CCc2ccncc2)CC1	i	i	i	i	i	/	/	/	/	/	/
CN(Cc1ccc(Cl)cc1Cl)C(=O)CNC(=O)c1ccco1	i	i	i	i	i	/	/	/	/	/	/
COC(=O)c1ccc(CN2CCC(Oc3cccc(C(=O)N4CCCC4)c3)CC2)cc1	i	i	i	i	i	/	/	/	/	/	/
O=c1c2c(-c3ccccc3)csc2ncn1/N=C/c1ccc(O)c([N+](=O)[O-])c1	i	i	i	i	i	/	/	/	/	/	/
OCCN1CCN(c2ncnc3sc(-c4ccccc4)cc23)CC1	i	i	-6.21*	i	i	i	i	-9.5%*	35.5%*	i	i
CCOC(=O)c1ccc(NC(=S)N(CCN2CCCCCC2)Cc2ccco2)cc1	i	i	i	i	i	/	/	/	/	/	/
CN(C)c1nc(F)c(F)c(S(=O)(=O)c2ccccc2)c1F	i	i	-5.26*	i	i	i	i	i	i	i	i
CCOC(=O)c1ccc2ncc(C(=O)OCC)c(Nc3ccc(N4CCOCC4)cc3)c2c1	i	i	-9.7*	i	i	-185.5%*	i	-45.5%*	41.5%*	i	i
O=C(Nc1nc(-c2cccc3ccccc23)cs1)c1cnccn1	i	i	i	i	i	/	/	/	/	/	/
Cc1c([N+](=O)[O-])cc(C(=O)Nc2ccc(NC(=O)c3ccco3)cc2)cc1[N+](=O)[O-]	i	i	i	i	i	/	/	/	/	/	/
Cc1cc(Cl)ccc1OCC(=O)NCCC(=O)O	i	i	-6.63*	i	i	/	/	/	/	i	i	TRPC4 spec 2=i;TRPC4 spec=i;HEK293 MPD ctr 2-1=i;HEK293 MPD ctr-1=i
Nn1c(COc2ccc(Cl)cc2)nc2ccccc2c1=O	i	i	i	i	i	/	/	/	/	/	/
CC1CCCN(C(=O)C2COc3ccccc3O2)C1 (stereo not given)	i	i	-5.01*	i	i	i	i	8.5%*	i	49.0%*	/
CCN(CC)CCN(C(=O)C1=COCCO1)c1nc2cc3c(cc2s1)OCO3	i	i	-6.84*	i	i	/	/	/	/	i	i	TRPC4 spec 2=51.5%*;TRPC4 spec=-21.6%*;HEK293 MPD ctr 2-1=i;HEK293 MPD ctr-1=-183.5%*
N#CC(C#N)=C/C=C(\Nc1ccc(Cl)cc1)c1ccc(Cl)cc1	i	i	-5.16*	i	i	i	i	i	37.5%*	i	i
Cc1nc(NCCC(C)C)c2nnn(Cc3ccccc3)c2n1	i	i	i	i	i	/	/	/	/	/	/
O=C(c1ccccc1)N(c1ccccc1)C1C=CS(=O)(=O)C1 (stereo not given)	i	i	-6.27*	i	i	i	i	i	i	i	i
c1ccc(C2c3[nH]c4ccccc4c3CCN2Cc2cccn2-c2ccccn2)nc1 (stereo not given)	i	i	i	i	i	/	/	/	/	/	/
CC(C)(C)NCc1cc(Cl)ccc1OCc1ccccc1F	17.8*	i	-8.09*	i	i	487.5%*	i	105.5%*	84.5%*	100.0%*	152.5%*
Clc1ccc(Cl)c(OCCCCN2CCNCC2)c1	i	24*	-8.68*	i	i	/	/	/	/	i	i	TRPC4 spec 2=57.0%*;TRPC4 spec=-0.3%*;HEK293 MPD ctr 2-1=i;HEK293 MPD ctr-1=3.5%*
Cc1c(OCC(=O)NCCCN2CCCC2=O)ccc2c3c(c(=O)oc12)CCC3	i	i	-6.13*	i	i	-105.0%*	i	-19.0%*	i	i	i
SMILES	TRPC6 activator	TRPC4 PAM	TRPC6 inhibitor	TRPC4 block	TRPC4 agonist	HEK293 MPD ctr-2	HEK293 MPD ctr 2-2	TRPC4 ctr mod	TRPC4 ctr inh 2	TRPC6 block conf	TRPC6 act conf	others
CCN(CC)C(=O)COCc1cc(-c2ccc3c(c2)OCO3)on1	i	i	-7.01*	i	i	/	/	/	/	i	i	TRPC4 spec 2=i;TRPC4 spec=i;HEK293 MPD ctr 2-1=i;HEK293 MPD ctr-1=i
C=CCn1c(=NC(=O)CC)n(C)c2ccccc21	i	i	i	i	i	/	/	/	/	/	/
OCCNc1c2ccccc2nc2ccccc12	i	i	-9.52*	i	i	-233.0%*	i	-37.5%*	46.0%*	56.0%*	i
CCN(CC)c1cc(C)c2cc(NC(=O)c3ccccc3F)ccc2n1	i	i	i	i	i	/	/	/	/	/	/
Cc1cccc[n+]1CC(=O)Nc1ccc([N+](=O)[O-])cc1Cl	i	i	i	i	i	/	/	/	/	/	/
O=C(c1ccccc1F)N1CCN(c2ccc([N+](=O)[O-])c3ncccc23)CC1	i	i	i	i	i	/	/	/	/	/	/

High-throughput results from PubChem BioAssay.
